Assay results published in ChEMBL document CHEMBL1123030, “N-(Aminoalkyl)imide antineoplastic agents. Synthesis and biological activity” (J Med Chem, 1985).
The source made the active and inactive calls. No cut-off for these calls is given here.

Tests used:
P388 [1] = test: Inhibitory activity in vivo against P388 leukemia cells in mice at a dose of 12.5 mg/kg upon intraperitoneal administration; format: functional, Mus musculus
Procedure, shortened: (§1)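 Tumor source was ascites fluid implanted into BDF₁ mice. Tumor inoculation and drug dosing were both intraperitoneal, given once daily for 5 days (q1d × 5). Screening and data interpretation followed the general NCI protocol.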

L1210 [2] = test: Cytotoxic activity against L1210 leukemia in vitro.; format: functional, Mus musculus
P388 [3] = test: Inhibitory activity in vivo against P388 leukemia cells in mice at a dose of 25 mg/kg upon intraperitoneal administration; format: functional, Mus musculus; procedure, shortened: as §1
P388 [4] = test: Inhibitory activity in vivo against P388 leukemia cells in mice at a dose of 50 mg/kg upon intraperitoneal administration; format: functional, Mus musculus; procedure, shortened: as §1
Mus musculus [5] = test: Compound was evaluated for inhibitory activity in vivo against P388 leukemia cells in mice at a dose of 200 mg/kg upon intraperitoneal administration; format: functional; procedure, shortened: as §1
Homo sapiens [6] = organism: Homo sapiens; test: Compound was tested for cytotoxic activity against human colon adenocarcinoma in vitro; IA means inactive; format: functional
P388 [7] = test: Inhibitory activity in vivo against P388 leukemia cells in mice at a dose of 100 mg/kg upon intraperitoneal administration; format: functional, Mus musculus; procedure, shortened: as §1
L1210 [8] = test: Compound was tested for cytotoxic activity against L1210 leukemia in vitro; IA means inactive; format: functional, cell-based; settings: Mus musculus
[9] = Cytotoxic activity against human colon adenocarcinoma in vitro; format: functional
Mus musculus [10] = test: Compound was evaluated for inhibitory activity in vivo against P388 leukemia cells in mice at a dose of 240 mg/kg upon intraperitoneal administration; format: functional; procedure, shortened: as §1
Mus musculus [11] = test: Compound was evaluated for inhibitory activity in vivo against P388 leukemia cells in mice at a dose of 30 mg/kg upon intraperitoneal administration; format: functional; procedure, shortened: as §1
Mus musculus [12] = test: Compound was evaluated for inhibitory activity in vivo against P388 leukemia cells in mice at a dose of 120 mg/kg upon intraperitoneal administration; format: functional; procedure, shortened: as §1
Mus musculus [13] = test: Compound was evaluated for inhibitory activity in vivo against P388 leukemia cells in mice at a dose of 60 mg/kg upon intraperitoneal administration; format: functional; procedure, shortened: as §1
Mus musculus [14] = test: Compound was evaluated for inhibitory activity in vivo against P388 leukemia cells in mice at a dose of 1.56 mg/kg upon intraperitoneal administration; format: functional; procedure, shortened: as §1
Mus musculus [15] = test: Compound was evaluated for inhibitory activity in vivo against P388 leukemia cells in mice at a dose of 6.25 mg/kg upon intraperitoneal administration; format: functional; procedure, shortened: as §1
Mus musculus [16] = test: Compound was evaluated for inhibitory activity in vivo against P388 leukemia cells in mice at a dose of 3.12 mg/kg upon intraperitoneal administration; format: functional; procedure, shortened: as §1
Homo sapiens [17] = organism: Homo sapiens; test: Compound was tested for cytotoxic activity against human colon adenocarcinoma in vitro; format: functional
Mus musculus [18] = test: Compound was evaluated for inhibitory activity against B-16 melanoma in mice at a dose of 25 mg/kg upon intraperitoneal administration; format: functional
Mus musculus [19] = test: Compound was evaluated for inhibitory activity against B-16 melanoma in mice at a dose of 6.25 mg/kg upon intraperitoneal administration; format: functional
Mus musculus [20] = test: Compound was evaluated for inhibitory activity against B-16 melanoma in mice at a dose of 12.5 mg/kg upon intraperitoneal administration; format: functional
Mus musculus [21] = test: Compound was evaluated for inhibitory activity in vivo against P388 leukemia cells in mice at a dose of 16 mg/kg upon intraperitoneal administration; format: functional; procedure, shortened: as §1
Mus musculus [22] = test: Compound was evaluated for inhibitory activity in vivo against P388 leukemia cells in mice at a dose of 8 mg/kg upon intraperitoneal administration; format: functional; procedure, shortened: as §1
Mus musculus [23] = test: Compound was evaluated for inhibitory activity in vivo against P388 leukemia cells in mice at a dose of 2 mg/kg upon intraperitoneal administration; format: functional; procedure, shortened: as §1
Mus musculus [24] = test: Compound was evaluated for inhibitory activity in vivo against P388 leukemia cells in mice at a dose of 4 mg/kg upon intraperitoneal administration; format: functional; procedure, shortened: as §1

Cl.O=C1c2cccc3cc([N+](=O)[O-])cc(c23)C(=O)N1CCN1CCCCC1 gave a T/C (P388 [1]) of 119, a Cytotoxic concentration (L1210 [2]) of 590 nM and a T/C (P388 [3]) of 137. For the same compound, the T/C (P388 [4]) was 176.
For CN(C)CCN1C(=O)c2cccc3cc(O)cc(c23)C1=O, the Cytotoxic concentration (L1210 [2]) was 1640 nM, the T/C (Mus musculus [5]) was 142 and the Cytotoxic concentration (Homo sapiens [6]) was “inactive”. For the same compound, the T/C (P388 [7]) was 115.
With CCN(CC)CCN1C(=O)c2cccc3cc([N+](=O)[O-])cc(c23)C1=O.Cl the T/C (P388 [1]) was 120, the Cytotoxic concentration (L1210 [2]) was 1370 nM and the T/C (P388 [3]) was 149.
With Cl.O=C1c2cccc3cccc(c23)C(=O)N1CCNCCO the Cytotoxic concentration (L1210 [2]) was 2050 nM, the T/C (P388 [3]) was 102 and the T/C (P388 [4]) was 120.
With COc1ccc2c3c(ccc(OC)c13)C(=O)N(CCN(C)C)C2=O the T/C (Mus musculus [5]) was 123, the T/C (P388 [3]) was 102 and the Cytotoxic concentration (L1210 [8]) was “inactive”. The T/C (P388 [4]) was 120 and the T/C (P388 [7]) was 118.
Work on O=C1c2cc([N+](=O)[O-])cc3cc([N+](=O)[O-])cc(c23)C(=O)N1CCNCCO.O=S(=O)(O)O yielded a Cytotoxic concentration [9] of 1250 nM, a T/C (Mus musculus [10]) of 132 and a Cytotoxic concentration (L1210 [2]) of 431 nM. The T/C (Mus musculus [11]) was 118, the T/C (Mus musculus [12]) was 123 and the T/C (Mus musculus [13]) was 123.
In the case of CN(C)CCN1C(=O)c2cccc3cc([N+](=O)[O-])cc(c23)C1=O.Cl, the T/C (Mus musculus [14]) was 121, the Cytotoxic concentration (L1210 [2]) was 151 nM and the T/C (Mus musculus [15]) was 164. For the same compound, the T/C (Mus musculus [16]) was 138 and the Cytotoxic concentration (Homo sapiens [17]) was 106 nM.
In the case of CN(C)CCCN1C(=O)c2cc([N+](=O)[O-])cc3cc([N+](=O)[O-])cc(c23)C1=O.Cl, the Cytotoxic concentration [9] was 1180 nM, the T/C (P388 [1]) was 113 and the Cytotoxic concentration (L1210 [2]) was 1420 nM. It also gave a T/C (P388 [3]) of 129 and a T/C (P388 [4]) of 154.
With Cl.O=C1c2cccc3cc([N+](=O)[O-])cc(c23)C(=O)N1CCN1CCNCC1 the T/C (P388 [1]) was 116, the Cytotoxic concentration (L1210 [2]) was 1380 nM and the T/C (P388 [3]) was 129. The T/C (P388 [4]) was 136.
CNCCN1C(=O)c2cccc3cc([N+](=O)[O-])cc(c23)C1=O.Cl gave a T/C (P388 [1]) of 177, a Cytotoxic concentration (L1210 [2]) of 266 nM and a T/C (Mus musculus [15]) of 139. The T/C (Mus musculus [16]) was 129.
For CN(C)CCN1C(=O)c2ccc3c4c(ccc(c24)C1=O)C(=O)N(CCN(C)C)C3=O, the T/C (Mus musculus [15]) was 125 and the T/C (Mus musculus [16]) was 116.
In the case of CCN(CC)CCN1C(=O)c2cc([N+](=O)[O-])cc3cc([N+](=O)[O-])cc(c23)C1=O.Cl, the Cytotoxic concentration [9] was 820 nM, the T/C (P388 [1]) was 141 and the Cytotoxic concentration (L1210 [2]) was 347 nM. For the same compound, the T/C (P388 [3]) was 207 and the T/C (P388 [4]) was 215.
Compound Cl.O=C1c2cc([N+](=O)[O-])cc3cc([N+](=O)[O-])cc(c23)C(=O)N1CCN1CCCCC1 has a Cytotoxic concentration [9] of 539 nM, a T/C (Mus musculus [18]) of 156 and a T/C (P388 [1]) of 138. The T/C (Mus musculus [19]) was 114, the Cytotoxic concentration (L1210 [2]) was 287 nM and the T/C (Mus musculus [20]) was 133. For the same compound, the T/C (P388 [3]) was 181 and the T/C (P388 [4]) was 247.
In the case of CN(C)CCN1C(=O)c2cccc3cccc(c23)C1=O, the Cytotoxic concentration (L1210 [2]) was 2050 nM, the T/C (P388 [3]) was 116 and the T/C (P388 [4]) was 130. For the same compound, the T/C (P388 [7]) was 166.
With CN(C)CCN1C(=O)c2cccc3cc(N)cc(c23)C1=O [AMONAFIDE] the T/C (Mus musculus [21]) was 177, the T/C (Mus musculus [22]) was 144 and the T/C (Mus musculus [23]) was 135. For the same compound, the T/C (Mus musculus [24]) was 142.
